PERK inhibitor – inhibitors of human PERK kinase. Q9NZJ5. CHO PERK-DD fusion, SEAP luminescence translation reporter. inhibition, % at 5.6 µM. 220,000 compounds, 0.17% hits. AID 1416;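 active = inhibition above the mean inhibition of all tested compounds plus 3 SD, set separately per screening campaign, cut at about 2.9% in these data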;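 note: PERK kinase domain activated by AP20187 dimerizer at 100 nM; 0% = DMSO with dimerizer and 100% = rapamycin at 8.4 µM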
TNF necrop inh – blocks TNF-alpha induced death of Jurkat FADD-/- cells; Jurkat FADD-/- TNF necroptosis rescue, ATP luminescence, 24 h; 0 = TNF only, 100 = no-TNF cells; activation (protection from cell death), % at 10 µM; 220,000 compounds, 0.068% hits; AID 463075;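 active = activation, meaning protection from cell death, of at least 50% relative to plate controls; inactive = activation below 50%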;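 note: necroptosis triggered by 40 ng/mL TNF-alpha added together with compound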
Efa HMGR inh – inhibitors of class II HMG-CoA reductase from Enterococcus faecalis; 190,000 compounds, 0.41% hits; purified E. faecalis HMGR, NADPH absorbance 340 nm kinetic; inhibition, % at 10 µM;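 active = inhibition above a set limit, the median over all tested compounds plus 3 SD, cut at about 9.5% in these data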;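 note: enzyme runs in reverse so mevalonate oxidation gives rising NADPH absorbance; 0% = complete reaction with DMSO and 100% = background rate lacking mevalonate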
Rad51 HR inh – Rad51 (human) homologous recombination inhibition; inhibition, % at 10 µM; hRad51 DNA strand exchange, fluorescence dequenching; AID 1385; 200,000 compounds, 0.085% hits;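 active = inhibition above 40% at the single screening dose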;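 note: 0% = DMSO control wells and 100% = blanks with heterologous ssDNA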
Target sequence (Q06609 whole entry, looked up): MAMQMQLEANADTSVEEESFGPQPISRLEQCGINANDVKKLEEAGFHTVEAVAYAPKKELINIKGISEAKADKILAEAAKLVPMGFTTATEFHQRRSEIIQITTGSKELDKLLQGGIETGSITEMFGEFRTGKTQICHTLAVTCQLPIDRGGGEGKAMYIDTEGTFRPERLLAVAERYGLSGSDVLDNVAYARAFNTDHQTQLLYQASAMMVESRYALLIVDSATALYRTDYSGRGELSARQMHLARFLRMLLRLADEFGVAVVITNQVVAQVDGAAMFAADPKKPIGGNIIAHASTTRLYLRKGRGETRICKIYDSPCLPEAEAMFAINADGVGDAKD
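Assay system: Human Rad51 nucleoprotein filaments preassembled on unlabelled ssDNA | Reagent: Donor/quencher-labelled 47-bp dsDNA substrate | Doses: One concentration, 10 µM final | Times: 37 °C 15-min filament assembly, 30-min compound preincubation, 15-min exchange | Technique: Fluorescein emission 520 nm, excitation 485 nm | Benchmarks: Plate control and blank wells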
L929 necroptosis – L929 zVAD cell death inhibition; L929 zVAD necroptosis rescue, ATP luminescence, 24 h; with zVAD 60 µM; viability rescue, % at 10 µM; 220,000 compounds, 0.38% hits;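 active = activation, scaled between plate controls, above about 75%, limit read from the data; inactive = activation under that limit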;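 note: 0% = zVAD with DMSO and 100% = DMSO alone without zVAD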
The depositor's hits bear a star; / = not tested or not shown. An excerpt weighted towards active compounds, which were near 1% of everything screened.

SMILES	PERK inhibitor	TNF necrop inh	Efa HMGR inh	Rad51 HR inh	L929 necroptosis
CCOC(=O)c1c(NC(=O)CSc2nnc(C)s2)sc2c1CCC(CC)C2 (centres undefined)	0	2	14*	2	0
O=[N+]([O-])c1ccc(NCc2ccc(Cl)cc2)nc1	2	47	/	13	1
O=C(O[C@@H]1Cc2c(O)cc(O)cc2O[C@@H]1c1cc(O)c(O)c(O)c1)c1cc(O)c(O)c(O)c1	0	/	14*	2	/
C=CCNC(=O)Nc1ccc(F)cc1F	3.4*	3	-9	-3	-1
Cc1cccc(COCC(Cc2ccccc2)N2CCN(C(=O)c3cccc(Cl)c3)CCC2=O)c1 (centres undefined)	0	4	-5	-4	0
O=C(CCn1c(=O)oc2ccccc21)NCc1cccs1	1	2	13*	-4	/
O=S(=O)(c1ccc2ccccc2c1)N1CCCCCC1	1	2	4	-3	1
O=C(Nc1nnc(SCc2ccc(F)cc2)s1)c1ccccn1	-1	-5	-5	22	7
Nc1nnc(CSc2ccc(Cl)cc2)s1	2	23	-2	-5	104*
CCOC(=O)C1CCCN(S(=O)(=O)c2ccc(OC)cc2)C1 (centres undefined)	0	0	-1	46*	0
c1ccc(CSc2ccc(-c3cccs3)nn2)nc1	0	2	12*	5	1
O=[N+]([O-])c1ccc(Nc2ccccc2F)nc1	1	73*	-1	-2	50
Cc1cc(-c2ccccc2)nc(N(C)NC(=O)c2c(F)cccc2F)c1S(C)(=O)=O	-2	0	-1	9	0
O=c1/c(=C\c2cccc(O)c2)sc2nc(-c3ccccc3)c(-c3ccccc3)n12	2	2	/	10	2
CC(=O)c1c(C)[nH]c(C(=O)OCC(=O)NCCc2ccc(F)cc2)c1C	1	-3	-7	0	1
CCN(c1ccccc1)S(=O)(=O)c1ccc(C(=O)NCCCn2ccnc2)cc1	1	0	-4	1	1
C=CC#CC[N+]1(CC#Cc2ccccc2)CCOCC1	1	0	0	64*	0
O=c1cc(CSc2ccc([N+](=O)[O-])cc2)nc2sccn12	0	0	15*	-4	1
CC(C)(C)c1ccc(C(=O)Oc2ccccc2CCC(=O)O)cc1	3.4*	3	/	-23	0
CCOc1ccc(-c2nnn(CC(=O)N3CCCC(C)C3)n2)cc1 (centres undefined)	0	0	13*	-4	74
CCN(CC)c1ccc(-c2n[nH]c(=S)n2-c2ccccc2C)cc1	0	-1	14*	-1	1
Cn1nccc1NC(=O)Nc1ccc(Cl)cc1	2	-1	/	/	1
COC(=O)Cc1ccc(NC(=S)NNC(=O)C2CC2)cc1	3.6*	1	/	/	0
COc1ccc(NC(=O)COC(=O)CCNS(=O)(=O)c2ccc(Cl)cc2)cc1	1	9	/	43*	0
FC(F)(F)c1ccnc(NCc2ccco2)n1	1	1	/	18	0
SMILES	PERK inhibitor	TNF necrop inh	Efa HMGR inh	Rad51 HR inh	L929 necroptosis
COc1cc(S(=O)(=O)NCCCN2CCOCC2)ccc1Cl	2.9*	1	0	7	0
Cn1cc(NC(=O)c2cc(NC(=O)c3cc(NC=O)cn3C)cn2C)cc1C(=O)NCCC(=N)N	/	2	/	48*	0
COc1ccc(CC(=O)N2CCc3cc(OC)c(OC)cc3C2O)cc1OC (centres undefined)	1	2	/	/	1
O=C1OC(/C(=C\Nc2cc(Cl)ccc2O)[N+](=O)[O-])c2ccccc21 (centres undefined)	0	-5	0	-2	54
c1ccc(CSc2ccc(-c3cccs3)nn2)cc1	1	2	-2	2	1
CC(C)(C)NC(=O)NC(=O)COC(=O)CCC1CCCC1	1	1	/	46*	1
O=C(O)C(Cc1ccccc1)N1C(=O)C2CCCCC2C1=O (centres undefined)	1	1	17*	2	2
Cn1nccc1C(=O)c1ccc(Cl)cc1	3.1*	-2	7	/	0
CCOC(=O)C1(Cc2ccc(Cl)cc2)CCN(Cc2cn(CC)nc2C)CC1	-1	0	/	-50	1
C=C(C)Cn1c(-c2ccncc2)n[nH]c1=S	1	2	19*	-5	3
CC(C)OP(=O)(OC(C)C)C(O)c1cccc([N+](=O)[O-])c1 (centres undefined)	1	1	/	/	0
O=C(Cn1cncn1)N/N=C/c1cccnc1	0	4	/	/	1

High-throughput results from PubChem.
